For data set [1], the target named is Keap1/Nrf2 (Homo sapiens) (UniProt Q16236+Q14145). Nature of the data set: (§1) Activation of NRF2 in human U2OS cells co-expressing Keap1 (unknown origin) assessed as induction of NRF2 translocation to nucleus incubated for 6 hrs by beta-galactosidase based chemiluminescent assay. Format: cell-based. The essentials: (§2)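 PathHunter U2OS cells engineered to co-express enzyme donor-tagged NRF2 and nuclear-localized enzyme acceptor; Nrf2 nuclear translocation reconstitutes β-galactosidase. Cells in 96-well plates exposed to a range of compound concentrations for 6 h at room temperature (20–23 °C), then 1 h with detection reagent in the dark; chemiluminescence (RLU) read. EC50 from concentration-response curve, mean ± SEM, triplicate.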

Data set [2] addresses Keap1/Nrf2 (Homo sapiens, UniProt Q14145+Q16236). The data set is described as §1. The class given is cell-based. The essentials: as §2
Data set [3] has as its target T1, Nuclear factor erythroid 2-related factor 2 (Mus musculus) (UniProt Q60795).
T1 sequence (whole entry): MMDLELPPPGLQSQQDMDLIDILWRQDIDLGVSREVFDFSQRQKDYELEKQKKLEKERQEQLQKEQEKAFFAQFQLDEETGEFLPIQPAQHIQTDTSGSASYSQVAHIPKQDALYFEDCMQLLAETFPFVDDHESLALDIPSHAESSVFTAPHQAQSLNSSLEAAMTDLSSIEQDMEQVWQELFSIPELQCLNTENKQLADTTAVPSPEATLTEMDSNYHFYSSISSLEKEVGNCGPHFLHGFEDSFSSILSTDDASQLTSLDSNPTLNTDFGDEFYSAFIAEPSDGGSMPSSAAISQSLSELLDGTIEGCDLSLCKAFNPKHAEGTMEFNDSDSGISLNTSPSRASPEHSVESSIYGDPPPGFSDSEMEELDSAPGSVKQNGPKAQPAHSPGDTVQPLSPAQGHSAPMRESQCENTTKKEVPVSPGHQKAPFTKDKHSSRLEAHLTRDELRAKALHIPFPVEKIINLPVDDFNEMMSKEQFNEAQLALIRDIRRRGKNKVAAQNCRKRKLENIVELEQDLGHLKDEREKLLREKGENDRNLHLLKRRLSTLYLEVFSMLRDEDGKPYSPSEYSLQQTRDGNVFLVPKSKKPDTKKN
Nature of the data set: Activation of NRF2 in mouse BV2 cells assessed as upregulation of HO1 at 20 uM by ELISA relative to control. The class given is cell-based.

The target in data set [4] is T1, Nuclear factor erythroid 2-related factor 2 (Mus musculus). The data set can be described thus: Activation of NRF2 in mouse BV2 cells assessed as increase in GCLM protein expression at 3 uM incubated for 6 hrs by Western blot analysis. The class given is cell-based. Summed up: (§3)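 BV-2 cells washed in ice-cold PBS and lysed on ice for 40 min in RIPA buffer with protease inhibitors. Nuclear fractions prepared separately. 10 μg protein run on SDS-PAGE and blotted to PVDF. Membranes blocked in 5% skim milk/TBST and probed overnight at 4 °C for Nrf2, HO-1, GCLM or SOD1. HRP secondary with ECL detection. Band densities normalised to Lamin B1 or β-actin.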

Data set [5] shares this target. The data set can be described thus: Activation of NRF2 in mouse BV2 cells assessed as increase in GCLM protein expression at 10 uM incubated for 12 hrs by Western blot analysis. The class given is cell-based. Summed up: as §3
Data set [6] shares this target. The data set can be described thus: Activation of NRF2 in mouse BV2 cells assessed as increase in SOD activity incubated for 24 hrs by WST-1 based assay. The class given is cell-based. The essentials: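 BV-2 cells (1.0×10^6) treated with compound for 24 h, or for 6 h followed by 400 μM H2O2 for 18 h. Cells washed, sonicated in ice-cold PBS and centrifuged; supernatant assayed by WST-1/superoxide inhibition. Activity derived from the IC50 of the inhibition curve and given as U/mg protein (1 U = 50% inhibition of WST-1 reduction).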

Data set [7] has as its system Mus musculus. Nature of the data set: Cognition enhancing effect in C57BL/6 mouse model of scopolamine-induced amnesia assessed as increase in […] percentage at 30 mg/kg, po administered for 5 days and measured on day 5 after 30 mins of scopolamine stimulation by Y-maze test. The class given is functional, organism-based. Summed up: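 Male C57BL/6N mice given 30 mg/kg/day compound in saline by gavage for 5 days. Scopolamine 2 mg/kg in saline given i.p. 30 min before testing on the last day. Mice handled daily for 7 days beforehand. Free exploration of a three-arm Y-maze for 10 min, with entries scored manually (all four paws). Alternation = consecutive entries into three different arms.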

Data set [8] concerns the target CYP2C9 (Homo sapiens, UniProt P11712). The data set can be described thus: Inhibition of CYP2C9 (unknown origin) assessed as remaining activity relative to control. Format: ADME.
Data set [9] can be described thus: Lipophilicity, log P of the compound. Format: physicochemical. Conditions: octanol/water.

Calls of active or inactive are those of the source. The calls are words filed in the database; no cut-off is given here.

Sequence of CYP2C9 (P11712 whole entry): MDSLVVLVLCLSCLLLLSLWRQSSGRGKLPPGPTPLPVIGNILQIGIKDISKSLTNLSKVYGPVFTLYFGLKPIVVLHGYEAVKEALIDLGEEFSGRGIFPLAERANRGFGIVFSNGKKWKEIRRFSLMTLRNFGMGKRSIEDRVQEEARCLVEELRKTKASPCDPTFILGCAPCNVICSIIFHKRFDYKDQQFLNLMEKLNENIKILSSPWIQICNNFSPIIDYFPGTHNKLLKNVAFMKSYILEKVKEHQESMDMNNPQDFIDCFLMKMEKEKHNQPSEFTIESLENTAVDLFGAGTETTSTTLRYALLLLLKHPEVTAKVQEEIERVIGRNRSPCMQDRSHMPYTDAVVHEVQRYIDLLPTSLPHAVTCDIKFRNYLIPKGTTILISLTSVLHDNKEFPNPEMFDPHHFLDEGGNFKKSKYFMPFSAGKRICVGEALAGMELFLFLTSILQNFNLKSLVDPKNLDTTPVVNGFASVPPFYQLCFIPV
Sequence of Keap1/Nrf2 (Q16236 whole entry): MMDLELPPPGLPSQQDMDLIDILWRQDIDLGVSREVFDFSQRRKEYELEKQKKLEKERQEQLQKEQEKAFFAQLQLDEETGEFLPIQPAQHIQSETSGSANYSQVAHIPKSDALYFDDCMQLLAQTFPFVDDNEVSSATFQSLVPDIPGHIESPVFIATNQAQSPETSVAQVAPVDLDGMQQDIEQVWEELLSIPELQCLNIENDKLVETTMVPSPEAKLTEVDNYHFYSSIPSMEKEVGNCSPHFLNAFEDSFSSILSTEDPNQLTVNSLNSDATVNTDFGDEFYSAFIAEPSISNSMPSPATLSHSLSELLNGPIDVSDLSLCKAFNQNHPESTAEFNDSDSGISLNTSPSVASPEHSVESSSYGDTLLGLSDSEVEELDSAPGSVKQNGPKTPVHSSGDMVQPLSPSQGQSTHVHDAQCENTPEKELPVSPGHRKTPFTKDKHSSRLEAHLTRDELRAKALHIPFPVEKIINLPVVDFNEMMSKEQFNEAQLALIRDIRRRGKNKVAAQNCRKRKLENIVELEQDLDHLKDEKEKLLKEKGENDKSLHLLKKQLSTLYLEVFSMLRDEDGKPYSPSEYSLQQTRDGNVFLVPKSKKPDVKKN
Sequence of Keap1/Nrf2 (Q14145 whole entry): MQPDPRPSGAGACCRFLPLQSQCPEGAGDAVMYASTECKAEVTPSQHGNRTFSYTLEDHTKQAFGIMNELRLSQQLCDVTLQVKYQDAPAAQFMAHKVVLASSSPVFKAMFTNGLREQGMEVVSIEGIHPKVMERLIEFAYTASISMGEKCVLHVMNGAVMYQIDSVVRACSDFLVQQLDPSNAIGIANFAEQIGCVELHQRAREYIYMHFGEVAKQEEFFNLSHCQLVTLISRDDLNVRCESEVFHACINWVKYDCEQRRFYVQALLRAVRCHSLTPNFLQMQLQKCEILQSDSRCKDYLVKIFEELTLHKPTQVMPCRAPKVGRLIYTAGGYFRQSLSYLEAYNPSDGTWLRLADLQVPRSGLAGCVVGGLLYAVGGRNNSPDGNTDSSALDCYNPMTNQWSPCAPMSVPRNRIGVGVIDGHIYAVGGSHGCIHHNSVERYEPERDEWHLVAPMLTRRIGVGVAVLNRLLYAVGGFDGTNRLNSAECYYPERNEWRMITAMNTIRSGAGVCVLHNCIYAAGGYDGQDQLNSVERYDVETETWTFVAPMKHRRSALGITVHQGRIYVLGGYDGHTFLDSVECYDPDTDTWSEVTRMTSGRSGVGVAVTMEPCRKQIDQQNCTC
Sequence of Keap1/Nrf2 (Homo sapiens) (Q14145 whole entry, looked up): as the sequence (Q14145 whole entry) above
Sequence of Keap1/Nrf2 (Homo sapiens) (Q16236 whole entry, looked up): as the sequence (Q16236 whole entry) above

On to `CN1CCN(C(=O)COc2ccc(C(=O)/C=C/c3ccccc3C(F)(F)F)cc2)CC1.Cl`, for which the Activity entry in data set [1] is “Dose-dependent effect”; in [3] it was 589%; in [6] it was “Dose-dependent effect”. For the same compound, the EC50 in [2] turned out to be 0.63 µM. Moreover, the Activity result in [4] and in [7] was “Active” throughout. Further, in [5], the fold change (FC) was greater than 15. Also, the activity in data set [8] amounted to 95.1%. This compound gave a lipophilicity (logP) in [9] of 3.22.

Source of the values: ChEMBL document CHEMBL4312006, “A novel chalcone derivative as Nrf2 activator attenuates learning and memory impairment in a scopolamine-induced mouse model” (Eur J Med Chem, 2020).
